{"data": "Experimental data of several laboratories", "mode": "inhibitor", "FABP1": "Fatty acid-binding protein, liver (FABP1, Homo sapiens, UniProt P07148)", "SQLE": "Squalene monooxygenase (SQLE, Homo sapiens, UniProt Q14534)", "MAL12": "Alpha-glucosidase MAL12 (MAL12, Saccharomyces cerevisiae S288c, UniProt P53341)", "SLC22A6": "Solute carrier family 22 member 6 (SLC22A6, Homo sapiens, UniProt Q4U2R8)", "note": "Each line is one published result; the experiments were not run side by side. pIC50: −log10 of the molar value."}
{"SMILES": "Cc1cc2c(cc1C)N[C@H](c1ccccc1)[C@@H](O)C(=O)N2", "target": "Cyclin-dependent kinase 5 (CDK5, Homo sapiens, UniProt Q00535)", "read-out": "enzyme activity", "technique": "ELISA", "pIC50": 6.18}
{"SMILES": "CCCOc1ccc2c(c1)O/C(=C\\c1ccc(OCC(=O)O)cc1)C2=O", "target": "FABP1", "read-out": "cell-free assay", "technique": "fluorescence", "pH": "pH 7.4", "pIC50": 4.84}
{"SMILES": "O=C(O)[C@H]1O[C@@H](Oc2cc3oc(-c4ccccc4)cc(=O)c3c(O)c2O)[C@H](O)[C@@H](O)[C@@H]1O", "target": "SQLE", "read-out": "enzyme activity", "technique": "radiometric", "pIC50": 5.60}
{"SMILES": "CNC(=O)[C@H](Cc1c[nH]c2ccccc12)NC(=O)[C@@H](CC(=O)NO)CC(C)C", "target": "Disintegrin and metalloproteinase domain-containing protein 10 (ADAM10, Homo sapiens, UniProt O14672)", "read-out": "enzyme activity", "pIC50": 6.11}
{"SMILES": "Cc1ccc(NC(=O)N2CCN(c3ccnc(Nc4ccc(Cl)cc4)n3)[C@H](C)C2)cc1", "target": "MAL12", "read-out": "enzyme activity", "technique": "absorbance", "pH": "pH 6.9", "pIC50": 5.11}
{"SMILES": "COc1ccc2c(c1)O/C(=C\\c1cc(C)c(OC(C)(C)C(=O)O)c(C)c1)C2=O", "target": "FABP1", "read-out": "cell-free assay", "technique": "fluorescence", "pH": "pH 7.4", "pIC50": 5.05}
{"SMILES": "C[C@H]1CN(C(=O)Nc2ccc(C(F)(F)F)cc2)CCN1c1ccnc(Nc2ccc(O)cc2)n1", "target": "MAL12", "read-out": "enzyme activity", "technique": "absorbance", "pH": "pH 6.9", "pIC50": 5.43}
{"SMILES": "O=c1cc(-c2ccccc2)oc2cc(O)cc(O)c12", "target": "SQLE", "read-out": "enzyme activity", "technique": "radiometric", "pIC50": 5.35}
{"SMILES": "O=C1COc2ccc(NS(=O)(=O)c3cccc(Cl)c3)cc2CN1C1CCCc2ccccc21 (stereo not drawn)", "target": "Replicase polyprotein 1ab, papain-like protease (rep, Severe acute respiratory syndrome coronavirus 2, UniProt P0DTD1)", "read-out": "enzyme activity", "technique": "fluorescence", "pIC50": 5.22}
{"SMILES": "N#Cc1ccc2c(c1)N(CCCN1CCC(O)CC1)c1ccccc1S2", "target": "SQLE", "read-out": "enzyme activity", "technique": "absorbance", "pH": "pH 7.4", "setting": "with preincubation", "pIC50": 5.81}
{"SMILES": "CC(C)=CCC/C(C)=C/CC/C(C)=C/CC/C=C(\\C)CC/C=C(\\C)CCCNC1CC1", "target": "SQLE", "read-out": "enzyme activity", "technique": "radiometric", "pIC50": 5.57}
{"SMILES": "Cc1cc(/C=C2\\Oc3cc(OCC(C)C)ccc3C2=O)cc(C)c1OC(C)(C)C(=O)O", "target": "FABP1", "read-out": "cell-free assay", "technique": "fluorescence", "pH": "pH 7.4", "pIC50": 5.32}
{"SMILES": "NS(=O)(=O)c1ccc(-n2nc(C(=O)NN=Cc3ccccc3O)cc2-c2ccccc2)cc1", "target": "Focal adhesion kinase 1 (PTK2, Homo sapiens, UniProt Q05397)", "read-out": "enzyme activity", "technique": "ELISA", "pIC50": 4.80}
{"SMILES": "COc1ccc(Cl)cc1C(=O)NCCc1ccc(S(=O)(=O)NC(=O)NC2CCCCC2)cc1", "target": "SLC22A6", "read-out": "transporter uptake", "technique": "fluorescence", "pIC50": 5.62}
{"SMILES": "CC(CN1CCN(CCOCCO)CC1)CN1c2ccccc2Sc2ccccc21 (stereo not drawn)", "target": "SQLE", "read-out": "enzyme activity", "technique": "absorbance", "pH": "pH 7.4", "setting": "with preincubation", "pIC50": 5.00}
{"SMILES": "Nc1ccn(C[C@@H](CO)OCP(=O)(O)O)c(=O)n1", "target": "Solute carrier family 22 member 6 (SLC22A6, Homo sapiens, UniProt Q4U2R8, N439A)", "read-out": "transporter uptake", "technique": "fluorescence", "pIC50": 3.65}
{"SMILES": "CC(=O)c1ccc2c(c1)N(CCCN1CCC(CCO)CC1)c1ccccc1S2", "target": "SQLE", "read-out": "enzyme activity", "technique": "absorbance", "pH": "pH 7.4", "setting": "with preincubation", "pIC50": 5.84}
{"SMILES": "CC(C)NC(=O)COc1cccc(-c2nc(Nc3ccc4[nH]ncc4c3)c3ccccc3n2)c1", "target": "SLC22A6", "read-out": "transporter uptake", "technique": "radiometric", "cell line": "HEK293", "pIC50": "< 6.00"}
{"SMILES": "C[C@H]1CN(C(=O)Nc2ccc(C(F)(F)F)cc2)CCN1c1ccnc(Nc2ccc(Br)cc2)n1", "target": "MAL12", "read-out": "enzyme activity", "technique": "absorbance", "pH": "pH 6.9", "pIC50": 5.80}
{"SMILES": "CCCOc1ccc2c(c1)O/C(=C\\c1ccc(OC(C)(C)C(=O)O)cc1)C2=O", "target": "FABP1", "read-out": "cell-free assay", "technique": "fluorescence", "pH": "pH 7.4", "pIC50": 5.03}
{"SMILES": "COc1ccc(-c2nn(-c3ccccc3)cc2C2C(C(C)=O)=C(C)n3c(=O)c4ccccc4c(=O)n32)cc1 (stereo not drawn)", "target": "MAL12", "read-out": "enzyme activity", "technique": "absorbance", "pIC50": 4.86}
{"SMILES": "O=c1cc(-c2ccc(O)cc2)oc2cc(O[C@@H]3O[C@H](CO)[C@@H](O)[C@H](O)[C@H]3O)cc(O)c12", "target": "SQLE", "read-out": "enzyme activity", "technique": "radiometric", "pIC50": 5.76}
{"SMILES": "COc1ccc(NC(=O)N2CCN(c3ccnc(Nc4ccc(Cl)cc4)n3)[C@@H](C)C2)cc1", "target": "MAL12", "read-out": "enzyme activity", "technique": "absorbance", "pH": "pH 6.9", "pIC50": 5.13}
{"SMILES": "CCCOc1ccc2c(c1)O/C(=C\\c1ccc(OC(C)(C)C(=O)O)c(Cl)c1)C2=O", "target": "FABP1", "read-out": "cell-free assay", "technique": "fluorescence", "pH": "pH 7.4", "pIC50": 5.11}
{"SMILES": "C[C@@H]1CN(C(=O)Nc2ccc(Cl)c(Cl)c2)CCN1c1ccnc(Nc2ccc(Cl)cc2)n1", "target": "MAL12", "read-out": "enzyme activity", "technique": "absorbance", "pH": "pH 6.9", "pIC50": 5.34}
{"SMILES": "CC(=O)C1=C(C)n2c(=O)c3ccccc3c(=O)n2C1c1cn(-c2ccccc2)nc1-c1ccc(O)cc1 (stereo not drawn)", "target": "MAL12", "read-out": "enzyme activity", "technique": "absorbance", "pIC50": 3.31}
{"SMILES": "C[C@H]1CN(C(=O)Nc2ccc(C(F)(F)F)cc2)CCN1c1ccnc(Nc2cccc(Cl)c2)n1", "target": "MAL12", "read-out": "enzyme activity", "technique": "absorbance", "pH": "pH 6.9", "pIC50": 5.46}
{"SMILES": "Cc1cc(/C=C2\\Oc3cc(OCC4CC4)ccc3C2=O)cc(C)c1OC(C)(C)C(=O)O", "target": "FABP1", "read-out": "cell-free assay", "technique": "fluorescence", "pH": "pH 7.4", "pIC50": 5.44}
{"SMILES": "C[C@H]1CN(C(=O)Nc2ccc(C(F)(F)F)cc2)CCN1c1ccnc(Nc2ccc(Cl)cc2Cl)n1", "target": "MAL12", "read-out": "enzyme activity", "technique": "absorbance", "pH": "pH 6.9", "pIC50": 4.92}
{"SMILES": "CC(=O)C1=C(C)n2c(=O)c3ccccc3c(=O)n2C1c1cn(-c2ccccc2)nc1-c1ccccc1 (stereo not drawn)", "target": "MAL12", "read-out": "enzyme activity", "technique": "absorbance", "pIC50": 4.81}
